Data: ChEMBL document CHEMBL4334445, “Caspase-Dependent Apoptosis in Prostate Cancer Cells and Zebrafish by Corchorusoside C from Streptocaulon juventas” (J Nat Prod, 2019)

Tests used:
HT-29 = assay: Cytotoxicity against human HT-29 cells assessed as reduction in cell viability measured after 72 hrs by SRB assay; assay type: functional, cell-based; conditions: HT-29, 72 h
DU-145 = assay: Cytotoxicity against human DU145 cells assessed as reduction in cell viability measured after 72 hrs by SRB assay; assay type: functional, cell-based; conditions: DU-145, 72 h
MDA-MB-231 = assay: Cytotoxicity against human MDA-MB-231 cells assessed as reduction in cell viability measured after 72 hrs by SRB assay; assay type: functional, cell-based; conditions: MDA-MB-231, 72 h
HeLa = assay: Cytotoxicity against human HeLa cells assessed as reduction in cell viability measured after 72 hrs by SRB assay; assay type: functional, cell-based
PC-3 = assay: Cytotoxicity against human PC3 cells assessed as reduction in cell viability measured after 72 hrs by SRB assay; assay type: functional, cell-based; conditions: PC-3, 72 h
[1] = Toxicity in 24 hrs post fertilized zebrafish embryo assessed as developmental delay at 50 uM measured after 24 hrs by microscopic analysis; parameters: species or system Danio rerio; conditions: in vivo
In short: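 Embryos raised at 28 °C to 24 hpf, then exposed to 50 μM in 1% DMSO in water (vehicle control) for 24 h; larvae examined and photographed by light microscopy for developmental morphology.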

MCF7 = assay: Cytotoxicity against human MCF7 cells assessed as reduction in cell viability measured after 72 hrs by SRB assay; assay type: functional, cell-based; conditions: MCF7, 72 h

CC(=O)O[C@H]1C(=O)[C@@]2(C)[C@H]([C@H](OC(=O)c3ccccc3)[C@]3(O)C[C@H](OC(=O)[C@H](O)[C@@H](NC(=O)c4ccccc4)c4ccccc4)C(C)=C1C3(C)C)[C@]1(OC(C)=O)CO[C@@H]1C[C@@H]2O [PACLITAXEL]
IC50 (HT-29): 2 nM
IC50 (DU-145): 4 nM
IC50 (MDA-MB-231): 100 nM
IC50 (HeLa): 5 nM
IC50 (PC-3): 170 nM

C[C@@H]1C[C@@H]([C@H](O)CC2CC(=O)NC(=O)C2)C(=O)[C@@H](C)C1 [CYCLOHEXIMIDE]
Activity [1]: Toxic

Cc1c2ccncc2c(C)c2c1[nH]c1ccccc12 [ELLIPTECINE]
IC50 (MCF7): 800 nM
